PMC3577957 (Insect biochemistry and molecular biology, 2012)
Marks after values point to notes of the source that are not given here.

How the values were obtained:
Hv-mEH1 [1] = molecular target: T1, Hv-mEH1 (Chloridea virescens, UniProt L7R9X8); experiment: Partition assay with radiolabeled general epoxide substrates, Hv-mEH1; format: biochemical, Heliothis virescens; details: 100 mM sodium phosphate, pH 8.0, 50 μM substrate, 1% ethanol, 0.1 mg ml^−1 BSA, 30°C; corrected for background hydrolysis
Summary of the method: (§1)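 Microsomal enzyme came from baculovirus-infected High Five cells (MOI 0.5, 65 h p.i., Triton X-100 extract, 163,000 xg supernatant). Partition assay used tritium-labeled cis-stilbene oxide, trans-stilbene oxide or t-DPPO. Enzyme amount was set so at most 15% of substrate was hydrolyzed. Assays were run in triplicate and repeated at least three times. Results are mean ± standard deviation.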

MsJHEH [2] = molecular target: T2, MsJHEH (Manduca sexta, UniProt Q25489); experiment: Partition assay with radiolabeled general epoxide substrates, MsJHEH; format: biochemical; details: 100 mM sodium phosphate, pH 8.0, 50 μM substrate, 1% ethanol, 0.1 mg ml^−1 BSA, 30°C; corrected for background hydrolysis
T2 sequence (Q25489 1-462): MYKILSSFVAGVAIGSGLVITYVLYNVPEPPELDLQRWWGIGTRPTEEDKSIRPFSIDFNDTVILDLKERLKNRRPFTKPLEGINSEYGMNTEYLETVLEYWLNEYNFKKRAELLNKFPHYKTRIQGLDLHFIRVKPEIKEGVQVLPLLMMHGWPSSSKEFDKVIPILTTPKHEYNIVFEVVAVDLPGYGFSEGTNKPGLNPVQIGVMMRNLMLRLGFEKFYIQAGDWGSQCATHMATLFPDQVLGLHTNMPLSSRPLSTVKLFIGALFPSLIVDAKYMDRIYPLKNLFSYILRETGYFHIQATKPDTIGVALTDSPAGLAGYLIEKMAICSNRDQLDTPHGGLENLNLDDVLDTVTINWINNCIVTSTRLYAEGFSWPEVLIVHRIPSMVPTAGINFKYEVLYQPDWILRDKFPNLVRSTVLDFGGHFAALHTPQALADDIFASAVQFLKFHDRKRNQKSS
Summary of the method: as §1

[3] = molecular target: T3, hmEH (human microsomal EH, EPHX1) (Homo sapiens, UniProt P07099); experiment: Fluorescent substrate assay, hmEH; format: biochemical; details: 50 mM Tris-HCl, pH 8.0, 5 μM substrate, 100 μM OTFP, 1% DMSO, 0.1 mg ml^−1 BSA, 30°C
T3 sequence (P07099 1-455): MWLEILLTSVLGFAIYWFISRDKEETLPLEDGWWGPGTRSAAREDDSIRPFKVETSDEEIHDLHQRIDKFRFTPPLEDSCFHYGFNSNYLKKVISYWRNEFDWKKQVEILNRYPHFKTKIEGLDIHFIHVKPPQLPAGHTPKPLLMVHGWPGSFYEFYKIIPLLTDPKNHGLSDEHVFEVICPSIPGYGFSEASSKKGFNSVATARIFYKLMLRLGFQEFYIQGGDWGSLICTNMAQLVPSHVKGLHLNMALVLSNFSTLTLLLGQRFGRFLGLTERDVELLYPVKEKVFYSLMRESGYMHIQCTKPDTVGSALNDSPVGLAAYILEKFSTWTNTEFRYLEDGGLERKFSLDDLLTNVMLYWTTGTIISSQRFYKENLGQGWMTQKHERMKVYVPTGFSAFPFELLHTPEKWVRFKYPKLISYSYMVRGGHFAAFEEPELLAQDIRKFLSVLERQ

Hv-mEH1 [4] = molecular target: T1, Hv-mEH1; experiment: Fluorescent substrate assay, Hv-mEH1; format: biochemical, Heliothis virescens; details: 50 mM Tris-HCl, pH 8.0, 5 μM substrate (25 μM for CMNGC), 100 μM OTFP, 1% DMSO, 0.1 mg ml^−1 BSA, 30°C
Summary of the method: (§2)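 Enzyme was microsomal fraction from High Five cells infected with recombinant baculovirus (MOI 0.5, 27°C, 65 h p.i.), solubilized with 0.5% Triton X-100, and taken as the 163,000 xg supernatant. Enzyme was preincubated 5 min with OTFP before α-cyanoester/carbonate epoxide substrate was added. Fluorescence (ex 330/em 465 nm) was read every 30 s for 10 min. Aldehyde product was quantified against a 6-methoxy-2-naphthaldehyde standard curve. No-OTFP controls measured ester hydrolysis. Quadruplicate wells, ≥3 plates.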

MsJHEH [5] = molecular target: T2, MsJHEH; experiment: Fluorescent substrate assay, MsJHEH; format: biochemical; details: 50 mM Tris-HCl, pH 8.0, 5 μM substrate (25 μM for CMNGC), 100 μM OTFP, 1% DMSO, 0.1 mg ml^−1 BSA, 30°C
Summary of the method: as §2

Hv-mEH1 [6] = molecular target: T1, Hv-mEH1; experiment: JH III partition assay and kinetic constant determination, Hv-mEH1; format: biochemical, Heliothis virescens
Summary of the method: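 Recombinant enzyme expressed in baculovirus-infected High Five cells (MOI 0.5, 27°C, harvested 65 h p.i.). Used the Triton X-100-solubilized microsomal supernatant. Tritiated JH III partition assay at eight concentrations (96 to 11,190 nM), with 1% ethanol and 0.1 mg ml−1 BSA. Ran 5 to 30 min with ≤15% hydrolysis, non-enzymatic background subtracted. KM/Vmax fitted by enzyme kinetics, triplicate, repeated three times.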

MsJHEH [7] = molecular target: T2, MsJHEH; details: cited from earlier work
Bommo-JHEH = details: ref Zhang et al., 2005; cited from earlier work
[8] = molecular target: T3, hmEH (human microsomal EH, EPHX1); details: 25 μM CMNGC; ref Morisseau et al., 2011; cited from earlier work

Row | Structure (SMILES) | Specific Activity Hv-mEH1 (Hv-mEH1 [1]) [nmol/min/mg] | Specific Activity MsJHEH (MsJHEH [2]) [nmol/min/mg] | Specific Activity hmEH with fluorescent substrates [3] [nmol/min/mg] | Specific Activity Hv-mEH1 with fluorescent substrates (Hv-mEH1 [4]) | Specific Activity MsJHEH with fluorescent substrates (MsJHEH [5]) [nmol/min/mg] | further results
1 | c1ccc([C@H]2O[C@H]2c2ccccc2)cc1 [c-SO, cis-stilbene oxide] | 45.8 ± 7.0 | 3.7 ± 0.5 | – | – | – | –
2 | c1ccc([C@@H]2O[C@H]2c2ccccc2)cc1 (relative stereo) [t-SO, trans-stilbene oxide] | 0.3 ± 0.01 | 2.1 ± 0.3 | – | – | – | –
3 | COc1ccc2cc(C(C#N)OC(=O)C[C@@H]3O[C@H]3c3ccccc3)ccc2c1 (relative stereo) [MNPE, cyano(2-methoxynaphthalen-6-yl)methyl trans-(2-(3-phenyloxiran-2-yl))acetate] | – | – | < 1.0 | 138 ± 9 nmol/min/mg | 8.9 ± 0.4 | –
4 | COC(=O)/C=C(\C)CC/C=C(\C)CC[C@H]1OC1(C)C [JH III, juvenile hormone (JH) III] | – | – | – | – | – | specificity constant (kcat/KM ratio) of Hv-mEH1 for JH III (Hv-mEH1 [6]): 630 M⁻¹ s⁻¹; Vmax of Hv-mEH1 for JH III (Hv-mEH1 [6]; 100 mM sodium phosphate, pH 8.0, 30°C, JH III diol formed): 1.7 ± 0.1 nmol/min/mg; kcat of Hv-mEH1 for JH III (Hv-mEH1 [6]; calculated using estimated molecular mass of 53.1 kDa): 0.002 s⁻¹; Vmax of MsJHEH for JH III (MsJHEH [7]; ref Severson et al., 2002): 59 nmol/min/mg; specificity constant of MsJHEH for JH III (MsJHEH [7]; ref Touhara and Prestwich, 1993): 290000 M⁻¹ s⁻¹; specificity constant of Bommo-JHEH for JH III (Bommo-JHEH): 77000 M⁻¹ s⁻¹
5 | CC[C@@H]1O[C@H]1COC(=O)OC(C#N)c1ccc2cc(OC)ccc2c1 (relative stereo) [MNPEC, cyano-(6-methoxy-naphthalen-2-yl)-methyl trans-((3-ethyl-oxiran-2-yl)methyl) carbonate] | – | – | < 1.0 | 122 ± 11 nmol/min/mg | 0.8 ± 0.1 | –
6 | c1ccc(CC2OC2c2ccccc2)cc1 (stereo not drawn) [t-DPPO, trans-diphenylpropene oxide] | 0.1 ± 0.04 | 18.3 ± 4.0 | – | – | – | –
7 | COc1ccc2cc(C(C#N)OC(=O)OC[C@@H]3O[C@H]3c3ccccc3)ccc2c1 (relative stereo) [MNPC, cyano(6-methoxy-naphthalen-2-yl)methyl trans-[(3-phenyloxiran-2-yl)methyl] carbonate] | – | – | < 1.0 | 816 ± 140 nmol/min/mg | 29 ± 18 | –
8 | COc1ccc2cc(C(C#N)OC(=O)OCC3OC3(C)C)ccc2c1 (stereo not drawn) [MNiPC, cyano-(6-methoxy-naphthalen-2-yl)-methyl 3,3-dimethyl-oxiranylmethyl carbonate] | – | – | < 1.0 | 3.7 ± 1.1 nmol/min/mg | 1.3 ± 0.5 | –
9 | CCC[C@@H]1O[C@H]1CC(=O)OC(C#N)c1ccc2cc(OC)ccc2c1 (relative stereo) [MNHE, cyano(2-methoxynaphthalen-6-yl)methyl trans-2-(3-propyloxiran-2-yl)acetate] | – | – | < 1.0 | 1,180 ± 8 nmol min^−1 mg^−1 | 38 ± 3 | –
10 | COc1ccc2cc(C(C#N)OC(=O)OCC3CO3)ccc2c1 (stereo not drawn) [CMNGC, cyano(6-methoxy-naphthalen-2-yl)methyl oxiran-2-ylmethyl carbonate] | – | – | – | 0.03 ± 0.001 nmol/min/mg | 3.3 ± 0.2 | Specific Activity hmEH with CMNGC [8]: 25 ± 2 ^b nmol min^−1 mg^−1
